From ChEMBL document CHEMBL1124938, “Antihypertensive dihydropyridines with 1,4,4-trisubstitution” (1990) come the findings set out here.

Structures are written as SMILES.

The subject of assay [1] is Rattus norvegicus. Description: Antihypertensive effects in conscious, unrestrained, spontaneously hypertensive rats after 30 mg/kg i.p. administration. The assay is classed as functional. The note with it: route intraperitoneal. An outline of the steps:
(§1)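 SHR housed singly with free access to tap water, overnight recovery before testing. Compound suspended in 1% methylcellulose, given once ip at 30 mg/kg or by oral gavage at 100 mg/kg (n = 3); concurrent controls (n = 3) got 1 mL vehicle by same route. MAP recorded continuously 24 h; value is maximum change from concurrent control, mean ± SEM.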

Assay [2] has as its system Rattus norvegicus. Description: Antihypertensive effects in conscious, unrestrained, spontaneously hypertensive rats after 100 mg/kg p.o. administration. The assay is classed as functional. The note with it: route oral. An outline of the steps: as §1
For assay [3], the system named is Rattus norvegicus. Description: Total antihypertensive activity was obtained from the area between compound and control MAP (mean arterial pressure) curves, after (ip) 30 mg/kg administration in spontaneously hypertensive rats (SHR). The assay is classed as functional, Artery. An outline of the steps:
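SHR dosed once ip at 30 mg/kg in 1% methylcellulose suspension (n = 3), with vehicle-dosed concurrent controls (n = 3). MAP recorded continuously over 24 h; time points 0, 0.25, 0.5, 1, 2, 4, 6, 12, 18 and 24 h used. Value is area between drug and control MAP curves, in mmHg × h.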

As to `CN(C)CCN1C=CC(c2ccccc2)(c2ccccc2)C=C1`, the “Max change in blood pressure” value is -30 mmHg in the assay with Rattus norvegicus [1] and -14 mmHg in the assay with Rattus norvegicus [2].
Take `COC(=O)C1=C(C)NC(C)=C(C(=O)OC)C1c1ccccc1[N+](=O)[O-]` [NIFEDIPINE]: the “Max change in blood pressure” value is -71 mmHg with Rattus norvegicus [1] and -68 mmHg in the assay with Rattus norvegicus [2].
In the case of `CN(C)CC(=O)N1C=CC(c2ccccc2)(c2ccccc2)C=C1.Cl`, the results for the “Max change in blood pressure” value in the assay on Rattus norvegicus [1] and in the assay on Rattus norvegicus [2] were -29 mmHg and -12 mmHg, respectively. Besides, the Antihypertensive activity in the assay on Rattus norvegicus [3] stood at 362 mmHg·h.
`CC1(C)C=CN(C(=O)c2ccccc2)C=C1`: the “Max change in blood pressure” value with Rattus norvegicus [1] is given as -21 mmHg; with Rattus norvegicus [2], -27 mmHg. For the same compound, the Antihypertensive activity in the assay on Rattus norvegicus [3] is 210 mmHg·h.
For `CC1(C)C=CN(C(=O)C(c2ccccc2)c2ccccc2)C=C1`, the “Max change in blood pressure” value is -9 mmHg in the assay with Rattus norvegicus [1] and -6 mmHg in the assay with Rattus norvegicus [2].
Regarding `CN(C)CCN1C=CC(C)(C)C=C1`, the “Max change in blood pressure” value with Rattus norvegicus [1] is -32 mmHg; in the assay with Rattus norvegicus [2], -10 mmHg. The same compound came in with an Antihypertensive activity in the assay with Rattus norvegicus [3] of 281 mmHg·h.
Turning to `COc1ccc(CCN2C=CC(c3ccccc3)(c3ccccc3)C=C2)cc1OC`, the “Max change in blood pressure” value with Rattus norvegicus [1] and in the assay on Rattus norvegicus [2] was -7 mmHg throughout.
For `CC1(C)C=CN(C(=O)c2ccc[nH]2)C=C1`, the “Max change in blood pressure” value with Rattus norvegicus [1] is recorded as 6 mmHg; in the assay on Rattus norvegicus [2], -7 mmHg.
As to `COC(=O)CCN1C=CC(C)(C)C=C1`, the “Max change in blood pressure” value is listed as -71 mmHg in the assay with Rattus norvegicus [1] and -19 mmHg with Rattus norvegicus [2]. In the assay with Rattus norvegicus [3], this compound came in with an Activity of 1360 mmHg·h.
As for `O=C(c1ccccc1)N1C=CC(c2ccccc2)(c2ccccc2)C=C1`, the “Max change in blood pressure” value with Rattus norvegicus [1] stood at 11 mmHg; in the assay on Rattus norvegicus [2], 12 mmHg.
With `COC(=O)CCCCN1C=CC(C)(C)C=C1`, the figures for the “Max change in blood pressure” value with Rattus norvegicus [1] and in the assay with Rattus norvegicus [2] were -58 mmHg and -11 mmHg, respectively. The compound further registered an Activity in the assay with Rattus norvegicus [3] of 943 mmHg·h.
Turning to `CNC(=O)N1C=CC(C)(C)C=C1`, the “Max change in blood pressure” value with Rattus norvegicus [1] is listed as -34 mmHg; with Rattus norvegicus [2] it was -41 mmHg.
As to `CN(C)CC(=O)N1C=CC(C)(C)C=C1.O=C(O)/C=C\C(=O)O`, the “Max change in blood pressure” value is -52 mmHg in the assay on Rattus norvegicus [1] and -39 mmHg in the assay on Rattus norvegicus [2]. Further, the Activity with Rattus norvegicus [3] stood at 132 mmHg·h.
Turning to `COC(=O)CCCN1C=CC(C)(C)C=C1`, the “Max change in blood pressure” value in the assay with Rattus norvegicus [1] was -42 mmHg; with Rattus norvegicus [2], -45 mmHg. Also, in the assay on Rattus norvegicus [3], the Activity turned out to be 696 mmHg·h.
With `CC1(C)C=CN(C(=O)Nc2ccccc2)C=C1`, the results for the “Max change in blood pressure” value with Rattus norvegicus [1] and in the assay with Rattus norvegicus [2] were -24 mmHg and -15 mmHg, respectively.
Take `CNC(=O)N1C=CC(c2ccccc2)(c2ccccc2)C=C1`: the “Max change in blood pressure” value in the assay with Rattus norvegicus [1] is 17 mmHg; in the assay with Rattus norvegicus [2], -11 mmHg.
With `CC1(C)C=CN(C(=O)c2cccnc2)C=C1`, the figures for the “Max change in blood pressure” value in the assay on Rattus norvegicus [1] and in the assay with Rattus norvegicus [2] were -19 mmHg and -26 mmHg, respectively. The compound further gave an Antihypertensive activity in the assay with Rattus norvegicus [3] of 291 mmHg·h.
As to `Cc1csc(N2C=CC(C)(C)C=C2)n1`, the “Max change in blood pressure” value is on record as 14 mmHg in the assay with Rattus norvegicus [1] and -21 mmHg in the assay on Rattus norvegicus [2].
Turning to `COC(=O)CCCN1C=CC(c2ccc(OC)cc2)(c2ccc(OC)cc2)C=C1`, the “Max change in blood pressure” value was 11 mmHg in the assay on Rattus norvegicus [1] and -21 mmHg with Rattus norvegicus [2].
For `CC1(C)C=CN(/C(=N/c2ccccc2)N2CCCC2)C=C1.O=C(O)/C=C\C(=O)O`, the “Max change in blood pressure” value in the assay on Rattus norvegicus [1] was determined as 27 mmHg; in the assay on Rattus norvegicus [2], 19 mmHg.
With `COc1ccc(CC(=O)N2C=CC(C)(C)C=C2)cc1OC`, the “Max change in blood pressure” value in the assay on Rattus norvegicus [1] is listed as -21 mmHg; in the assay on Rattus norvegicus [2], 23 mmHg.
